The source of these data is ChEMBL document CHEMBL1133533 (J Med Chem, 2000).

Test [1] concerns the target T1, D(4) dopamine receptor (Homo sapiens, UniProt P21917).
T1 sequence (P21917 whole entry): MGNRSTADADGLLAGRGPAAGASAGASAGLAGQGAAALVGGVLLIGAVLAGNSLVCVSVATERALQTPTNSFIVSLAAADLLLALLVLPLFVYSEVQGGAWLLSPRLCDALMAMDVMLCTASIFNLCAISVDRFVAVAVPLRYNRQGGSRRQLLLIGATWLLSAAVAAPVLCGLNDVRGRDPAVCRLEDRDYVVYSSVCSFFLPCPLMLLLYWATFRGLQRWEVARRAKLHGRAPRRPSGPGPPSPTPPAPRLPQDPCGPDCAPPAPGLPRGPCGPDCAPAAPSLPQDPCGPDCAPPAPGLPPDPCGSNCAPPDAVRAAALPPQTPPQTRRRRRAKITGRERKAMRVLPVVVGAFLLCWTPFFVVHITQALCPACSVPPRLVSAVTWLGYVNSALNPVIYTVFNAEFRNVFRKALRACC
Briefly: Displacement of [3H]spiperone from human Dopamine receptor D4.4 expressed in CHO cells. Format: cell-based. The gist of the method: (§1)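 Membranes from CHO cells stably expressing human D2short, D3 or D4.4 receptor, 5-25 µg protein/tube, competing against [3H]spiperone. Eight concentrations in triplicate, 2-4 independent experiments. Sigmoid nonlinear fit gives IC50, converted to Ki by Cheng-Prusoff; reported as mean ± SEM; Hill slopes fit a one-site model.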

Test [2] deals with T2, D(1A) dopamine receptor (Bos taurus, UniProt Q95136). The test is described as follows: Displacement of [3H]SCH-23390 from Dopamine receptor D1 of bovine striatal membranes. On the technique in general: Loss of bound radioactivity is the signal in a displacement assay; it reports binding, not function.
T2 sequence (Q95136 whole entry): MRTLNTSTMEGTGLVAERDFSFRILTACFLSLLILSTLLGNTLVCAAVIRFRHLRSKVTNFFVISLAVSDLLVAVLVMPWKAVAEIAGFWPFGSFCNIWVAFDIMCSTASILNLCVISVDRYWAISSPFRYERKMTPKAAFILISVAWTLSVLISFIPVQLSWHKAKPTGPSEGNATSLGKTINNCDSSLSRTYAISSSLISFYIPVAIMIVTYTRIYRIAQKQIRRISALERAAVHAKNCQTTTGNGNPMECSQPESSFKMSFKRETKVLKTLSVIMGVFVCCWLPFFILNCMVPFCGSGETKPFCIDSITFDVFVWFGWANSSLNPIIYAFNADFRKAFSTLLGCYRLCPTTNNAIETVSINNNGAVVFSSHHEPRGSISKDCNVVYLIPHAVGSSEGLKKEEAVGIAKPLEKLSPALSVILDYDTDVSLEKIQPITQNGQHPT
Test [3] concerns the target T3, D(2) dopamine receptor (Homo sapiens, UniProt P14416). The test is described as follows: Displacement of [3H]spiperone from human Dopamine receptor D2L expressed in CHO cells. Type of test: cell-based.
Test [4] has as its target T3, D(2) dopamine receptor. The test is described as follows: Displacement of [3H]spiperone from human Dopamine receptor D2S expressed in CHO cells. Type of test: cell-based. The gist of the method: as §1
The target of test [5] is D(3) dopamine receptor (Homo sapiens, UniProt P35462). The test is described as follows: Displacement of [3H]spiperone from human Dopamine receptor D3 expressed in CHO cells. Format: cell-based. The gist of the method: as §1
Chain of D(3) dopamine receptor (P35462 whole entry): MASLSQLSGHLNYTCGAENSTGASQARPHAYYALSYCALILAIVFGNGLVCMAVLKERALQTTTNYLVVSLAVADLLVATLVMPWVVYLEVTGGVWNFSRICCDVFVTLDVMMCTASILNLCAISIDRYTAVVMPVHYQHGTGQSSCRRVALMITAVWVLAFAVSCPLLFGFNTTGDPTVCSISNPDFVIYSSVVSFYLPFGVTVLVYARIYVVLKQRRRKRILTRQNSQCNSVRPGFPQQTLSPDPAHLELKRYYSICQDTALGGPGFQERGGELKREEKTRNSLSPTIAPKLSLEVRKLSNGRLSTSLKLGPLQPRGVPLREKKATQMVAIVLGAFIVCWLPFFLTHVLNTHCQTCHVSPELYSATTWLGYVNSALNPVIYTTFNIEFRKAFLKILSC
Test [6] has as its target T2, D(1A) dopamine receptor. The test is described as follows: Binding affinity against Dopamine receptor D1 from bovine striatal membranes using [3H]SCH-23390 as radioligand. The gist of the method:
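Bovine striatal membranes, 25 µg protein/tube, competing against [3H]SCH 23390 (Kd 0.27-0.32 nM). Eight concentrations in triplicate, 2-4 independent experiments. Sigmoid nonlinear fit gives IC50, converted to Ki by Cheng-Prusoff; reported as mean ± SEM.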

Test [7] has as its target T4, D(4) dopamine receptor (Homo sapiens) (UniProt P21917).
T4 sequence (whole entry): T1 sequence (P21917 whole entry)
The test is described as follows: (§2) Effective dose was measured by the stimulation of mitogenesis at dopamine D4.2 receptor. Type of test: functional. The gist of the method: (§3)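 CHO10001A cells stably expressing human D4.2 receptor, seeded at 10 000 cells/well and grown 75 h in medium with 10% FCS. Cells rinsed with serum-free medium, then given seven concentrations (final 0.001-1000 nM) for 16-18 h. [3H]thymidine 0.25 µCi/well added for 2 h at 37 °C, then filter harvest and counting. Quadruplicates, 6 experiments, normalized mean curve; EC50 from mean curves.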

Test [8] addresses T4, D(4) dopamine receptor (Homo sapiens). The test is described as follows: Agonistic effect was measured by the stimulation of mitogenesis at dopamine D4.2 receptor. Type of test: functional. The gist of the method:
as §3

The target of test [9] is T1, D(4) dopamine receptor. The description is as §2. Format: functional. The gist of the method:
as §3

In general, Ki refers to the equilibrium dissociation constant of an inhibitor or competing ligand from its target. One may read the EC50 as the midpoint of the concentration-response curve.

T3 sequence (P14416 whole entry): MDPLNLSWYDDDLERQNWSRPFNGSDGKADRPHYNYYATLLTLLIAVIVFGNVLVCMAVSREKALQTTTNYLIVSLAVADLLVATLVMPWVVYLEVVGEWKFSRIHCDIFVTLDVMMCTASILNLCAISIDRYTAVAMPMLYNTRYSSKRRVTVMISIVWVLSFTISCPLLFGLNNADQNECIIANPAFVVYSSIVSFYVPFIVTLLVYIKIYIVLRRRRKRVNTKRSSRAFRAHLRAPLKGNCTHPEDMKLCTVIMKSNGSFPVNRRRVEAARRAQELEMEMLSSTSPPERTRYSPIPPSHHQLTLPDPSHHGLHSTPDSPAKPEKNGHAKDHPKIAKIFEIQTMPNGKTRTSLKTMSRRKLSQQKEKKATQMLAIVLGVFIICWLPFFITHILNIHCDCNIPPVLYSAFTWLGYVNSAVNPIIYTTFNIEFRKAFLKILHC

`N#Cc1ccc2[nH]c(CN3CCN(c4ccccc4Cl)CC3)cc2c1`: the Ki in [1] was determined as 1.4 nM; in [2], 7500 nM; in test [3], 2300 nM; in test [4] it was 950 nM; in test [5], 1700 nM.
For `N#Cc1ccc2[nH]cc(CN3CCN(c4ccc(Cl)cc4)CC3)c2c1` the same measures were 29 nM, 550 nM, 4300 nM, 2600 nM and 6400 nM.
For `N#Cc1ccc2[nH]c(CN3CCN(c4ccc(Cl)c(Cl)c4)CC3)cc2c1`, the inhibitory constant (Ki) in test [1] amounted to 7.5 nM; in test [6], 11000 nM; in test [3] it was 43000 nM; in test [4], 36000 nM; in test [5] it was 20000 nM.
For the molecule `N#Cc1ccc2[nH]cc(CN3CCN(c4ccc(Cl)c(Cl)c4)CC3)c2c1`, the Ki was found to be 22 nM in test [1]; 450 nM in test [2]; 790 nM in [3]; 480 nM in test [4]; 870 nM in [5].
In the case of `N#Cc1ccc2[nH]c(CN3CCN(c4ccccc4)CC3)cc2c1`, the ED50 in test [7] is 1.5 nM. For the same molecule, the inhibitory constant (Ki) in test [1] worked out at 0.52 nM; in test [2], 13000 nM; in [3], 3100 nM; in [4] it was 290 nM; in [5], 1700 nM. Besides, the Effect in test [8] was 35%.
For `N#Cc1ccc2cc(CN3CCN(c4ccccc4)CC3)[nH]c2c1`, the Ki worked out at 3.6 nM in test [1]; 5300 nM in [6]; 5600 nM in test [3]; 2500 nM in [4]; 3100 nM in test [5].
Consider `N#Cc1ccc2[nH]cc(CN3CCN(c4ccccc4)CC3)c2c1`, for which the inhibition constant Ki in test [1] turned out to be 50 nM; in test [2] it was 3000 nM; in test [3], 34000 nM; in [4], 3500 nM; in test [5] it was 4400 nM.
The corresponding values for `N#Cc1ccc2[nH]cc(CN3CCN(c4ccc(F)cc4)CC3)c2c1` are 110 nM, 490 nM, 2400 nM, 1800 nM and 5200 nM.
Consider `N#Cc1ccc2cc(CN3CCN(c4ccc(Cl)c(Cl)c4)CC3)[nH]c2c1`, for which the inhibition constant (Ki) in test [1] is 9 nM; in test [6], 880 nM; in test [3], 2000 nM; in test [4], 1400 nM; in test [5] it was 33000 nM.
`N#Cc1ccc2cc(CN3CCN(c4ccccc4Cl)CC3)[nH]c2c1`: the Ki in [1] worked out at 3.4 nM; in test [6], 1900 nM; in test [5], 920 nM.
Take `N#Cc1ccc2[nH]cc(CN3CCN(c4ccccc4Cl)CC3)c2c1`: the Ki in [1] turned out to be 17 nM; in [2] it was 510 nM; in test [3], 1400 nM; in test [4] it was 540 nM; in test [5] it was 550 nM.
As for `N#Cc1ccc2[nH]c(CN3CCN(c4ccc(F)cc4)CC3)cc2c1`, the Ki in test [1] was 1 nM; in test [6] it was 8600 nM; in [3] it was 28000 nM; in test [4] it was 19000 nM; in test [5], 15000 nM. The concentration for a half-maximal effect (EC50) in test [9] was found to be 9.4 nM. Besides, the Effect in test [8] was determined as 30%.
`N#Cc1ccc2[nH]c(CN3CCN(c4ccc(Cl)cc4)CC3)cc2c1`: the Ki in test [1] was 2.1 nM; in test [6], 5300 nM; in [3], 7900 nM; in [4], 7600 nM; in test [5] it was 13000 nM.
